In ChEMBL document CHEMBL4014355 (J Med Chem, 2017):
Active and inactive are the calls of the source. The calls are words filed in the database; no cut-off is given here. Bridge positions count the residues as written; N and C are the ends. Square brackets hold non-standard residues; d marks the D form. Peptide text beside a SMILES is read from it. * marks the point of attachment. Arg(Me2s) = CN=C(NC)NCCC[C@H](N)C(=O)O; Arg(Me) = CNC(=N)NCCC[C@H](N)C(=O)O; d(αMeK) = C[C@@](N)(CCCCN)C(=O)O; dPhg = N[C@@H](C(=O)O)c1ccccc1; dOrn = NCCC[C@@H](N)C(=O)O; dDab = NCC[C@@H](N)C(=O)O; Isobutyryl = CC(C)C(=O)*; dDap = NC[C@@H](N)C(=O)O; Abu = CC[C@H](N)C(=O)O

Key:
[1] = Inhibition of 5-FAM tracer binding to WDR5 delta23 mutant (24 to 334 residues) (unknown origin) expressed in Escherichia coli Rosetta 2 (DE3) cells after 3 hrs by fluorescence polarization assay; set-up: species or system Homo sapiens
[2] = target: MLL1-ASH2L/RbBP5/WDR5/DPY30 (Homo sapiens, UniProt P61964); assay: Inhibition of human N-terminal GST-tagged MLL1 (3735 to 3973 residues) interaction with human full length N-terminal 6xHis-tagged ASH2L/N-terminal 6xHis-tagged human full length RbBP5/human N-terminal 6xHis-tagged WDR5/human full length N-terminal 6xHis-tagged DPY30 assessed as decrease in H3K4me1-2 methylation preincubated for 30 mins followed by SAM/nucleosome mixture addition measured after 120 mins in absence of light by AlphaLISA assay; assay type: protein assay
MOLM-13 [3] = assay: Cytotoxicity against human MOLM13 cells harboring MLL-AF9 fusion protein assessed as cell growth inhibition after 4 days by WST8 assay; assay type: functional, cell-based; details: MOLM-13, 96 h
Summary of the method: (§1)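 Cells (MOLM-13 with MLL-AF9, MV4-11 with MLL-AF4, HL-60 with no MLL fusion) seeded at 1 × 10^4 cells/well and exposed to a range of inhibitor concentrations for 4 days, with 0.2% DMSO final in the medium. Viability was read by WST-8 kit. Three independent experiments, each in triplicate.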

MV4-11 [4] = assay: Cytotoxicity against human MV4-11 cells harboring MLL-AF4 fusion protein assessed as cell growth inhibition after 4 days by WST8 assay; assay type: functional, cell-based; details: MV4-11, 96 h; summary of the method: as §1
HL-60 = assay: Cytotoxicity against human HL60 cells lacking MLL translocation assessed as cell growth inhibition after 4 days by WST8 assay; assay type: cell-based; details: HL-60, 96 h; summary of the method: as §1
[5] = Selectivity ratio of IC50 for human HL60 cells lacking MLL translocation to IC50 for human MOLM13 cells harboring MLL-AF9 fusion protein
[6] = Selectivity ratio of IC50 for human HL60 cells lacking MLL translocation to IC50 for human MV4-11 cells harboring MLL-AF4 fusion protein
[7] = Half life in human microsomes; assay type: ADME, Microsome
[8] = Half life in rat microsomes; assay type: ADME, Microsome
[9] = Half life in mouse microsomes; assay type: ADME, Microsome
MV4-11 [10] = assay: Cytotoxicity against human MV4-11 cells harboring MLL-AF4 fusion protein assessed as cell growth inhibition after 7 days by WST8 assay; assay type: functional, cell-based; details: MV4-11, 168 h
Summary of the method: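 MV4-11 cells (MLL-AF4) plated at 5 × 10^4 cells/mL and treated with the compound. WST-8 viability was read on day 4. Then 10% of viable cells were moved to fresh medium with the same compound concentrations and cultured 3 more days. The day-7 read was also by WST-8.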

MOLM-13 [11] = assay: Cytotoxicity against human MOLM13 cells harboring MLL-AF9 fusion protein assessed as cell growth inhibition after 7 days by WST8 assay; assay type: functional, cell-based; details: MOLM-13, 168 h
Summary of the method: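 Long-term treatment of MOLM-13 plated at 5 × 10^4 cells/mL. Viability measured by WST-8 on day 4. Then 10% of viable cells were moved to fresh medium at the same compound concentration and cultured 3 more days, with viability read again on day 7.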

MOLM-13 [12] = assay: Cytotoxicity against human MOLM13 cells harboring MLL-AF9 fusion protein assessed as cell growth inhibition at 0.38 uM after 4 days by WST8 assay; assay type: functional; details: MOLM-13, 96 h, read-out: GI
MV4-11 [13] = assay: Cytotoxicity against human MV4-11 cells harboring MLL-AF4 fusion protein assessed as cell growth inhibition at 0.69 uM after 4 days by WST8 assay; assay type: functional; details: MV4-11, 96 h, read-out: GI
MV4-11 [14] = assay: Cytotoxicity against human MV4-11 cells harboring MLL-AF4 fusion protein assessed as cell growth inhibition at […] after 7 days by WST8 assay; assay type: functional; details: MV4-11, 168 h, read-out: GI
MOLM-13 [15] = assay: Cytotoxicity against human MOLM13 cells harboring MLL-AF9 fusion protein assessed as cell growth inhibition at 0.10 uM after 7 days by WST8 assay; assay type: functional; details: MOLM-13, 168 h, read-out: GI
[16] = Stability of compound in cell culture media at 0.5 mM after 7 days by Waters ACQUITY UPLC analysis
[17] = target: Histone-lysine N-methyltransferase 2B (Homo sapiens) (UniProt Q9UMN6); assay: Inhibition of MLL2 (unknown origin) H3K4 methyltransferase activity using biotinyl-H3 peptide (1 to 21 residues) and using [3H]-S adenosylmethionine as methyl donor up to 100 uM after 1 hr by scintillation counting
[18] = target: Histone-lysine N-methyltransferase 2C (Homo sapiens) (UniProt Q8NEZ4); assay: Inhibition of MLL3 (unknown origin) H3K4 methyltransferase activity using biotinyl-H3 peptide (1 to 21 residues) and using [3H]-S adenosylmethionine as methyl donor up to 100 uM after 1 hr by scintillation counting
[19] = target: Histone-lysine N-methyltransferase 2D (Homo sapiens) (UniProt O14686); assay: Inhibition of MLL4 (unknown origin) H3K4 methyltransferase activity using biotinyl-H3 peptide (1 to 21 residues) and using [3H]-S adenosylmethionine as methyl donor up to 100 uM after 1 hr by scintillation counting
[20] = target: Histone-lysine N-methyltransferase SETD1A (Homo sapiens) (UniProt O15047); assay: Inhibition of SET1a (unknown origin) H3K4 methyltransferase activity using biotinyl-H3 peptide (1 to 21 residues) and using [3H]-S adenosylmethionine as methyl donor up to 100 uM after 1 hr by scintillation counting
Chain of Histone-lysine N-methyltransferase SETD1A (Homo sapiens) (O15047 whole entry, the tested form may be a part): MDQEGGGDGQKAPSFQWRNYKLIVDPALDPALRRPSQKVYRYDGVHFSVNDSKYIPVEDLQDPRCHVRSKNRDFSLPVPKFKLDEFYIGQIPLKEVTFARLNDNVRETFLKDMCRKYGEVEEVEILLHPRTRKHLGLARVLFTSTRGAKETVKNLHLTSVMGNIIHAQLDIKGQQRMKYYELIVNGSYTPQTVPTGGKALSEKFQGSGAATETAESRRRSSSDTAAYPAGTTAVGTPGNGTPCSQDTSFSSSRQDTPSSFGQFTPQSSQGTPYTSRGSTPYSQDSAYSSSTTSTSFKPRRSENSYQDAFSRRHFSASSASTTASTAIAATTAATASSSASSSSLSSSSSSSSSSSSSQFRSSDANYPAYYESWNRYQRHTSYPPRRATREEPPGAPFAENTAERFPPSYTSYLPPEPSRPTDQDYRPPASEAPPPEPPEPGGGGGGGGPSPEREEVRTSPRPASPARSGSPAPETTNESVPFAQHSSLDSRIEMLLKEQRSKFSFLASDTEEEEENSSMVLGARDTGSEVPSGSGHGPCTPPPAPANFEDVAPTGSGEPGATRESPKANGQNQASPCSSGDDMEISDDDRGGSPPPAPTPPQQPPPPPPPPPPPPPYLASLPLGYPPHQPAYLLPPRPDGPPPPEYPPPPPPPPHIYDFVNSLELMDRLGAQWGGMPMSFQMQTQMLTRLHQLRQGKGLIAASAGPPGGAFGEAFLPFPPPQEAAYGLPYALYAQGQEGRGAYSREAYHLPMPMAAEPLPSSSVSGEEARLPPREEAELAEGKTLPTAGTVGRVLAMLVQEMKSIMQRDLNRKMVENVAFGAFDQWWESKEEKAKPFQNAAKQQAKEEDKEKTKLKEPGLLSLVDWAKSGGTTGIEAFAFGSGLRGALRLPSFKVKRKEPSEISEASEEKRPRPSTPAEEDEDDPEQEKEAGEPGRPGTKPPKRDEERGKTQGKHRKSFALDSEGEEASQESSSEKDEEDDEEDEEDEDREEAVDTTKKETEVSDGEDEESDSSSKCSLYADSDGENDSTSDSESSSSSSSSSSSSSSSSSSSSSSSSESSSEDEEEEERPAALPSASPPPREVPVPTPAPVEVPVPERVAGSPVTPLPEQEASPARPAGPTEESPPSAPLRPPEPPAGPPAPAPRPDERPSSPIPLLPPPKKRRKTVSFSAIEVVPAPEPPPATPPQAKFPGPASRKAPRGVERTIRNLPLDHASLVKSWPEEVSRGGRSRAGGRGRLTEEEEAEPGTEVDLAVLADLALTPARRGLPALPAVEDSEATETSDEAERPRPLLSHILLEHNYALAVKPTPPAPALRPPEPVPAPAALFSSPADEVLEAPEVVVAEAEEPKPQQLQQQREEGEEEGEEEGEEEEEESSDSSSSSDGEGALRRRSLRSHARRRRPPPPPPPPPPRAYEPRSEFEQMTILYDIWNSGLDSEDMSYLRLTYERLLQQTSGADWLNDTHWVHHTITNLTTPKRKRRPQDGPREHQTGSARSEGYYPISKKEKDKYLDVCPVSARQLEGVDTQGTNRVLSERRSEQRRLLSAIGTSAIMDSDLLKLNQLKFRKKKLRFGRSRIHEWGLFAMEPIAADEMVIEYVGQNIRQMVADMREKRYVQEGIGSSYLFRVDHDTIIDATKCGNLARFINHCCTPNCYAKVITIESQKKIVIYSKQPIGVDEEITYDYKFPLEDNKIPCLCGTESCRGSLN

[21] = target: Histone-lysine N-methyltransferase SETD1B (Homo sapiens) (UniProt Q9UPS6); assay: Inhibition of […] (unknown origin) H3K4 methyltransferase activity using biotinyl-H3 peptide (1 to 21 residues) and using [3H]-S adenosylmethionine as methyl donor up to 100 uM after 1 hr by scintillation counting
Chain of Histone-lysine N-methyltransferase SETD1B (Homo sapiens) (Q9UPS6 whole entry, the tested form may be a part): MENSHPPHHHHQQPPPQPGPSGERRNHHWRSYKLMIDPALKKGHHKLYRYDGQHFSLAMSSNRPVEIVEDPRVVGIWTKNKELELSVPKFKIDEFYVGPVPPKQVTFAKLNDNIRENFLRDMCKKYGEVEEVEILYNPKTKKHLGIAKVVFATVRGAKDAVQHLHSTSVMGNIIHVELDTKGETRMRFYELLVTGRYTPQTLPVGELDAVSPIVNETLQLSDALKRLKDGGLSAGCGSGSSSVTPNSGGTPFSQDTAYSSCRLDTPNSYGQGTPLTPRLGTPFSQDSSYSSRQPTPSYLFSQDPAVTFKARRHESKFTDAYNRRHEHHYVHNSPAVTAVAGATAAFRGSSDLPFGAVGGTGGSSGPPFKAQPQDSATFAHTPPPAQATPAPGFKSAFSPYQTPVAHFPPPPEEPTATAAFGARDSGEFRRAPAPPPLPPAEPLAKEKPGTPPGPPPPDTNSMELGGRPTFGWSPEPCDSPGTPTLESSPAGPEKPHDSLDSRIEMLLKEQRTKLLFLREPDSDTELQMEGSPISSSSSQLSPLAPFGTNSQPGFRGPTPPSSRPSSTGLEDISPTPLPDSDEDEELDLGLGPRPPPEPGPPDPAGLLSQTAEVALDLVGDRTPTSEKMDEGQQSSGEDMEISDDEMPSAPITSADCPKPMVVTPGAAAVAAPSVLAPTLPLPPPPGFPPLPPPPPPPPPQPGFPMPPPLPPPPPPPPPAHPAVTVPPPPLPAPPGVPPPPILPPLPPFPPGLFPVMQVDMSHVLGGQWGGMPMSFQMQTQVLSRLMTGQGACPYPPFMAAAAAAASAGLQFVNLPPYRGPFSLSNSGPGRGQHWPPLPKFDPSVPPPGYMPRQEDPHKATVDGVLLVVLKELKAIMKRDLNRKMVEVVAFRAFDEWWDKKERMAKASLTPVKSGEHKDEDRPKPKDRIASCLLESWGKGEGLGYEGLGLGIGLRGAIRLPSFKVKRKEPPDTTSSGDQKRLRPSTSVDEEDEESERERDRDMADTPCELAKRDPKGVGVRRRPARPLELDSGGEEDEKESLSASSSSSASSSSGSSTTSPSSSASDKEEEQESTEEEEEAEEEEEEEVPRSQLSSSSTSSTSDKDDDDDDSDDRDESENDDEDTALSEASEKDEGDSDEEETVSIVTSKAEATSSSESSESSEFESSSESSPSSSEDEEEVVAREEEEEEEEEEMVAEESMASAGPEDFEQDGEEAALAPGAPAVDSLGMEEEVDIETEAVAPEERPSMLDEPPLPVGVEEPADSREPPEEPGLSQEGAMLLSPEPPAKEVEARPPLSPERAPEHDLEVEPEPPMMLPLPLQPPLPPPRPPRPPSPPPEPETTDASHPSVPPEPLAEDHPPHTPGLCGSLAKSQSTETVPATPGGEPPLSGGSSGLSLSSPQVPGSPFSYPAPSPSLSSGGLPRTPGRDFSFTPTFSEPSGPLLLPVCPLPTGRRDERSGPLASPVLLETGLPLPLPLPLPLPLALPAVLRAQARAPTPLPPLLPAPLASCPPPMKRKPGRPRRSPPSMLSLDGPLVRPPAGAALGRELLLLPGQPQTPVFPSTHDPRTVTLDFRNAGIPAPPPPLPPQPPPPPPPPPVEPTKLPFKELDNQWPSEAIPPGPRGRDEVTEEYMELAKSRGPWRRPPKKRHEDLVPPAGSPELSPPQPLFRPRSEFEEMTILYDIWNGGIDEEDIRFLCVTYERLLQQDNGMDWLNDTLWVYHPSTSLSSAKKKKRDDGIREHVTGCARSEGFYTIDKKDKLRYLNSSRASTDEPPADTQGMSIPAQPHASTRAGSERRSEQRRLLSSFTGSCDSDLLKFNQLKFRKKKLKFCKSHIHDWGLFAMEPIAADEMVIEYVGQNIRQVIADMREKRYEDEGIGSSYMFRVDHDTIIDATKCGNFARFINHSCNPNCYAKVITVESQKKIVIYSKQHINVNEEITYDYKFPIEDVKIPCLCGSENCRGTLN

Row | Compound | IC50 [1] [nM] | Ki [1] [nM] | IC50 [2] [nM] | IC50 (MOLM-13 [3]) [nM] | IC50 (MV4-11 [4]) [nM] | IC50 (HL-60) [nM] | half-life [7] [h] | half-life [8] [h] | half-life [9] [h] | also measured
1 | CC[C@@H]1NC(=O)[C@H](CCCNC(=N)N)NC(=O)[C@](C)(NC(=O)C(C)C)CCNC(=O)[C@@H](c2ccccc2)NC1=O.O=C(O)C(F)(F)F | 1.08 | < 1 | 12.6 | 280 | 460 | 17400 | > 1 | > 1 | > 1 | Ratio IC50 [5]: >30; Ratio IC50 [6]: >30
2 | CCC(CC)(NC(=O)C(C)C)C(=O)N[C@@H](CCCNC(=N)N)C(=O)NC1(C(=O)NC(c2ccccc2)c2ccccc2)CCCC1 | – | – | – | – | – | – | 0.0667 | 0.567 | 0.733 | –
3 | CC[C@@H]1NC(=O)[C@H](CCCNC(=N)NC)NC(=O)[C@](C)(NC(=O)C(C)C)CCNC(=O)[C@H](c2ccccc2)NC1=O | 2 | < 1 | 477 | 14300 | 35000 | – | – | – | – | –
4 | CC[C@@H]1NC(=O)[C@H](CCCNC(=N)NC)NC(=O)[C@](C)(NC(=O)C(C)C)CCCCNC(=O)[C@@H](c2ccccc2)NC1=O (Isobutyryl-[d(αMeK)][Arg(Me)][Abu][dPhg]; lactam 1-C) | 1.1 | < 1 | 452 | 3600 | 4300 | > 100000 | – | – | – | –
5 | CC[C@@H]1NC(=O)[C@H](CCCNC(=N)N)NC(=O)[C@](C)(NC(=O)C(C)C)CCCCN(C)C(=O)[C@@H](c2ccc(Cl)cc2)NC1=O.O=C(O)C(F)(F)F | 1.5 | < 1 | 124 | – | – | – | > 1 | > 1 | > 1 | –
6 | CC[C@@H]1NC(=O)[C@H](CCCNC(=N)N)NC(=O)[C@](C)(NC(=O)C(C)C)CCCCN(C)C(=O)[C@@H](c2ccccc2)NC1=O.O=C(O)C(F)(F)F | 1.6 | < 1 | 190 | – | – | – | > 1 | > 1 | > 1 | –
7 | CC[C@@H]1NC(=O)[C@H](CCCNC(=N)N)NC(=O)[C@](C)(NC(=O)C(C)C)CCCCN(C)C(=O)[C@@H](c2ccc(F)cc2)NC1=O.O=C(O)C(F)(F)F | 1.6 | < 1 | 138 | 16200 | 5200 | 60000 | > 1 | > 1 | > 1 | –
8 | CC[C@@H]1NC(=O)[C@H](CCCNC(=N)N)NC(=O)[C@H](NC(=O)C(C)C)CCCCNC(=O)[C@@H](c2ccccc2)NC1=O (Isobutyryl-[dK]R[Abu][dPhg]; lactam 1-C) | 298 | 60.3 | > 10000 | > 100000 | > 100000 | > 100000 | – | – | – | –
9 | CC[C@@H]1NC(=O)[C@H](CCCNC(=N)N)NC(=O)[C@H](NC(=O)C(C)C)CCCNC(=O)[C@@H](c2ccccc2)NC1=O (Isobutyryl-[dOrn]R[Abu][dPhg]; lactam 1-C) | 164 | 32.9 | > 10000 | > 100000 | > 100000 | > 100000 | – | – | – | –
10 | CC[C@H]1NC(=O)[C@@H](CCCNC(=N)N)NC(=O)[C@@](C)(NC(=O)C(C)C)CCCCNC(=O)[C@H](c2ccccc2)NC1=O | – | – | – | > 100000 | > 100000 | > 100000 | – | – | – | –
11 | CC[C@@H]1NC(=O)[C@H](CCCNC(=N)N)NC(=O)[C@](C)(NC(=O)C(C)C)CCCNC(=O)[C@@H](c2ccccc2)NC1=O.O=C(O)C(F)(F)F | 0.97 | < 1 | 84.8 | 1280 | 1290 | 46800 | > 1 | > 1 | > 1 | Ratio IC50 [5]: >30; Ratio IC50 [6]: >30
12 | CC[C@@H]1NC(=O)[C@H](CCCN/C(=N/C)NC)NC(=O)[C@](C)(NC(=O)C(C)C)CCCCNC(=O)[C@@H](c2ccccc2)NC1=O (Isobutyryl-[d(αMeK)][Arg(Me2s)][Abu][dPhg]; lactam 1-C) | 2.4 | < 1 | 1260 | 31500 | 15200 | 84800 | – | – | – | –
13 | CC[C@@H]1NC(=O)[C@H](CCCNC(=N)N)NC(=O)[C@H](NC(=O)C(C)C)CCNC(=O)[C@@H](c2ccccc2)NC1=O (Isobutyryl-[dDab]R[Abu][dPhg]; lactam 1-C) | 6.2 | 0.8 | 1800 | 42800 | 43400 | > 100000 | – | – | – | –
14 | CC[C@@H]1NC(=O)[C@H](CCCNC(=N)N)NC(=O)[C@H](NC(=O)C(C)C)CNC(=O)[C@@H](c2ccccc2)NC1=O (Isobutyryl-[dDap]R[Abu][dPhg]; lactam 1-C) | 1190 | 242 | > 10000 | – | – | – | – | – | – | –
15 | CC[C@@H]1NC(=O)[C@H](CCCNC(=N)N)NC(=O)[C@](C)(NC(=O)C(C)C)CCCCCNC(=O)[C@@H](c2ccccc2)NC1=O | 2.6 | < 1 | 1530 | 37600 | 15100 | > 100000 | – | – | – | –
16 | CC[C@@H]1NC(=O)[C@H](CCCNC(=N)NC)NC(=O)[C@](C)(NC(=O)C(C)C)CCNC(=O)[C@@H](c2ccccc2)NC1=O.O=C(O)C(F)(F)F | 0.9 | < 1 | 12.7 | 210 | 250 | 8560 | > 1 | > 1 | > 1 | Ratio IC50 [5]: >30; Ratio IC50 [6]: >30; IC50 (MV4-11 [10]): 290 nM; IC50 (MOLM-13 [11]): 100 nM; inhibition of growth at 0.38 µM (MOLM-13 [12]): 75%; inhibition of growth at 0.69 µM (MV4-11 [13]): 75%; inhibition of growth at […] (MV4-11 [14]): > 95%; inhibition of growth at 0.1 µM (MOLM-13 [15]): > 95%; Stability [16]: Stable; inhibition [17]: inactive; inhibition [18]: inactive; inhibition [19]: inactive; inhibition [20]: inactive; inhibition [21]: inactive
17 | CC[C@@H]1NC(=O)[C@H](CCCNC(=N)N)NC(=O)[C@](C)(NC(=O)C(C)C)CCCCNC(=O)[C@@H](c2ccccc2)NC1=O.O=C(O)C(F)(F)F | – | – | – | – | – | > 100000 | > 1 | > 1 | > 1 | –
